{
  "source": "BindingDB's records for doi:10.1021/jm950541c",
  "about": "(Georgia Institute of Technology, 1996)",
  "target": "T1, Calpain-2 catalytic subunit (Homo sapiens, UniProt P17655)",
  "T1 sequence (P17655 whole entry)": "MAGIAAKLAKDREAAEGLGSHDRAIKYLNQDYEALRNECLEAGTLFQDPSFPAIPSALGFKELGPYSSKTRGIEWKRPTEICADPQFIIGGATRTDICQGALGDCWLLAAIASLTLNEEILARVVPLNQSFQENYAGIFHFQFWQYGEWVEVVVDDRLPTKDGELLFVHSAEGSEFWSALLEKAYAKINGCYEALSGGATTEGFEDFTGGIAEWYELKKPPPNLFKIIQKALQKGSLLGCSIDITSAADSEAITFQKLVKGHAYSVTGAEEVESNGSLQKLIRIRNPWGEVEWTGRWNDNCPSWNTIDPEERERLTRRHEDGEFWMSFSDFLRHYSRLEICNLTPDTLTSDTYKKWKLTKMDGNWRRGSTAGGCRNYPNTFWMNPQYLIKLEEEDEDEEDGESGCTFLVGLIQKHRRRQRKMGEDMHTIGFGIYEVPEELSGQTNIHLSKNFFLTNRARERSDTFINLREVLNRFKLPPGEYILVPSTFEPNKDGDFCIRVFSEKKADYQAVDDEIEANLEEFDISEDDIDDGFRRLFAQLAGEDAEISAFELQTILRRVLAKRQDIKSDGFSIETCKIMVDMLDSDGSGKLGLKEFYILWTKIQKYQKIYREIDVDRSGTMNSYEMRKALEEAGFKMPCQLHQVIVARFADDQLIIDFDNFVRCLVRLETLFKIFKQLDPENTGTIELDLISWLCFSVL",
  "assay": "Compound was evaluated for the inhibition of Cysteine protease Calpain 2",
  "method_in_brief": "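Calpain assay in 25 mM Tris, pH 8.0, with 10 mM CaCl₂ and 5% DMSO. Suc-Leu-AMC hydrolysis was read as initial velocity (t = 30-60 s) after a 30 s delay, at room temperature. Five or more inhibitor concentrations (not above 2 × K_obs) were used at two fixed substrate levels. Ki came from Dixon plots (1/v vs I) averaged over triplicates.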",
  "data": [
    {"smiles": "CC(C)CC(NC(=O)C(c1ccccc1)c1ccccc1)C(=O)NC(Cc1ccccc1)C(=O)C(=O)NCC(O)c1ccccc1", "note": "(stereo unspecified) [2-Diphenylacetylamino-4-methyl-pentanoic acid [1-benzyl-2-(2-hydroxy-2-phenyl-ethylcarbamoyl)-2-oxo-ethyl]-amide]", "values": [
      {"measurement": "Ki", "result": 0.73, "unit": "µM"}
    ]},
    {"smiles": "CC(C)CC(NC(=O)C(c1ccccc1)c1ccccc1)C(=O)NC(Cc1ccccc1)C(=O)C(=O)NCCCN1CCOCC1", "note": "(stereo unspecified) [2-Diphenylacetylamino-4-methyl-pentanoic acid [1-benzyl-2-(3-morpholin-4-yl-propylcarbamoyl)-2-oxo-ethyl]-amide]", "values": [
      {"measurement": "Ki", "result": 0.074, "unit": "µM"}
    ]},
    {"smiles": "CC(C)CC(NC(=O)C(c1ccccc1)c1ccccc1)C(=O)NC(Cc1ccccc1)C(=O)C(=O)NCc1ccccn1", "note": "(stereo unspecified) [2-Diphenylacetylamino-4-methyl-pentanoic acid {1-benzyl-2-oxo-2-[(pyridin-2-ylmethyl)-carbamoyl]-ethyl}-amide]", "values": [
      {"measurement": "Ki", "result": 0.36, "unit": "µM"}
    ]},
    {"smiles": "CCC(NC(=O)C(CC(C)C)NC(=O)C(c1ccccc1)c1ccccc1)C(=O)C(=O)NCCCN1CCOCC1", "note": "(stereo unspecified) [3-(2-Diphenylacetylamino-4-methyl-pentanoylamino)-2-oxo-pentanoic acid (3-morpholin-4-yl-propyl)-amide]", "values": [
      {"measurement": "Ki", "result": 0.11, "unit": "µM"}
    ]},
    {"smiles": "CCC(NC(=O)C(CC(C)C)NC(=O)C(c1ccccc1)c1ccccc1)C(=O)C(=O)NCc1ccccn1", "note": "(stereo unspecified) [3-(2-Diphenylacetylamino-4-methyl-pentanoylamino)-2-oxo-pentanoic acid (pyridin-2-ylmethyl)-amide]", "values": [
      {"measurement": "Ki", "result": 0.09, "unit": "µM"}
    ]},
    {"smiles": "CCNC(=O)C(=O)C(CC)NC(=O)C(CC(C)C)NC(=O)C(c1ccccc1)c1ccccc1", "note": "(stereo unspecified) [3-(2-Diphenylacetylamino-4-methyl-pentanoylamino)-2-oxo-pentanoic acid ethylamide]", "values": [
      {"measurement": "Ki", "result": 1.2, "unit": "µM"}
    ]},
    {"smiles": "CCNC(=O)C(=O)C(CC)NC(=O)C(CC(C)C)NC(=O)Cc1cccc2ccccc12", "note": "(stereo unspecified) [3-[4-Methyl-2-(2-naphthalen-1-yl-acetylamino)-pentanoylamino]-2-oxo-pentanoic acid ethylamide]", "values": [
      {"measurement": "Ki", "result": 0.25, "unit": "µM"}
    ]},
    {"smiles": "CCNC(=O)C(=O)C(CC)NC(=O)C(CC(C)C)NC(=O)CCc1ccccc1", "note": "(stereo unspecified) [3-[4-Methyl-2-(3-phenyl-propionylamino)-pentanoylamino]-2-oxo-pentanoic acid ethylamide]", "values": [
      {"measurement": "Ki", "result": 0.13, "unit": "µM"}
    ]},
    {"smiles": "CC(C)CC(NC(=O)OCc1ccccc1)C(=O)NC(Cc1ccccc1)C(=O)C(=O)NCC(O)c1ccc(OCc2ccccc2)c(OCc2ccccc2)c1", "note": "(stereo unspecified) [(1-{1-Benzyl-2-[2-(3,4-bis-benzyloxy-phenyl)-2-hydroxy-ethylcarbamoyl]-2-oxo-ethylcarbamoyl}-3-methyl-butyl)-carbamic acid benzyl ester]", "values": [
      {"measurement": "Ki", "result": 0.67, "unit": "µM"}
    ]},
    {"smiles": "CC(C)CC(NC(=O)OCc1ccccc1)C(=O)NC(Cc1ccccc1)C(=O)C(=O)NCC(O)c1ccc(OCc2ccccc2)cc1", "note": "(stereo unspecified) [(1-{1-Benzyl-2-[2-(4-benzyloxy-phenyl)-2-hydroxy-ethylcarbamoyl]-2-oxo-ethylcarbamoyl}-3-methyl-butyl)-carbamic acid benzyl ester]", "values": [
      {"measurement": "Ki", "result": 0.24, "unit": "µM"}
    ]},
    {"smiles": "CC(C)CC(NC(=O)OCc1ccccc1)C(=O)NC(Cc1ccccc1)C(=O)C(=O)NCC(O)c1cccc(Oc2ccccc2)c1", "note": "(stereo unspecified) [(1-{1-Benzyl-2-[2-hydroxy-2-(3-phenoxy-phenyl)-ethylcarbamoyl]-2-oxo-ethylcarbamoyl}-3-methyl-butyl)-carbamic acid benzyl ester]", "values": [
      {"measurement": "Ki", "result": 0.34, "unit": "µM"}
    ]},
    {"smiles": "CC(C)CC(NC(=O)OCc1ccccc1)C(=O)NC(Cc1ccccc1)C(=O)C(=O)NCC(O)c1cccc(C(F)(F)F)c1", "note": "(stereo unspecified) [(1-{1-Benzyl-2-[2-hydroxy-2-(3-trifluoromethyl-phenyl)-ethylcarbamoyl]-2-oxo-ethylcarbamoyl}-3-methyl-butyl)-carbamic acid benzyl ester]", "values": [
      {"measurement": "Ki", "result": 0.29, "unit": "µM"}
    ]},
    {"smiles": "CC(C)CC(NC(=O)OCc1ccccc1)C(=O)NC(Cc1ccccc1)C(=O)C(=O)NCC(O)c1ccc(Oc2ccccc2)cc1", "note": "(stereo unspecified) [(1-{1-Benzyl-2-[2-hydroxy-2-(4-phenoxy-phenyl)-ethylcarbamoyl]-2-oxo-ethylcarbamoyl}-3-methyl-butyl)-carbamic acid benzyl ester]", "values": [
      {"measurement": "Ki", "result": 0.17, "unit": "µM"}
    ]},
    {"smiles": "CC(C)CC(NC(=O)OCc1ccccc1)C(=O)NC(Cc1ccccc1)C(=O)C(=O)NCc1ccccn1", "note": "(stereo unspecified) [(1-{1-Benzyl-2-oxo-2-[(pyridin-2-ylmethyl)-carbamoyl]-ethylcarbamoyl}-3-methyl-butyl)-carbamic acid benzyl ester]", "values": [
      {"measurement": "Ki", "result": 0.27, "unit": "µM"}
    ]},
    {"smiles": "CC(C)CC(NC(=O)OCc1ccccc1)C(=O)NC(Cc1ccccc1)C(=O)C(=O)NCc1ccc2ccccc2n1", "note": "(stereo unspecified) [(1-{1-Benzyl-2-oxo-2-[(quinolin-2-ylmethyl)-carbamoyl]-ethylcarbamoyl}-3-methyl-butyl)-carbamic acid benzyl ester]", "values": [
      {"measurement": "Ki", "result": 0.023, "unit": "µM"}
    ]},
    {"smiles": "CCC(NC(=O)C(CC(C)C)NC(=O)OCc1ccccc1)C(=O)C(=O)NCCc1c[nH]c2ccccc12", "note": "(stereo unspecified) [(1-{1-[2-(1H-Indol-3-yl)-ethylaminooxalyl]-propylcarbamoyl}-3-methyl-butyl)-carbamic acid benzyl ester]", "values": [
      {"measurement": "Ki", "result": 0.05, "unit": "µM"}
    ]},
    {"smiles": "CCC(NC(=O)C(CC(C)C)NC(=O)OCc1ccccc1)C(=O)C(=O)NCC(O)c1ccc(OCc2ccccc2)c(OCc2ccccc2)c1", "note": "(stereo unspecified) [(1-{1-[2-(3,4-Bis-benzyloxy-phenyl)-2-hydroxy-ethylaminooxalyl]-propylcarbamoyl}-3-methyl-butyl)-carbamic acid benzyl ester]", "values": [
      {"measurement": "Ki", "result": 0.1, "unit": "µM"}
    ]},
    {"smiles": "CCC(NC(=O)C(CC(C)C)NC(=O)OCc1ccccc1)C(=O)C(=O)NCCc1cccc(OC)c1", "note": "(stereo unspecified) [(1-{1-[2-(3-Methoxy-phenyl)-ethylaminooxalyl]-propylcarbamoyl}-3-methyl-butyl)-carbamic acid benzyl ester]", "values": [
      {"measurement": "Ki", "result": 0.086, "unit": "µM"}
    ]},
    {"smiles": "CCC(NC(=O)C(CC(C)C)NC(=O)OCc1ccccc1)C(=O)C(=O)NCC(O)c1ccc(OCc2ccccc2)cc1", "note": "(stereo unspecified) [(1-{1-[2-(4-Benzyloxy-phenyl)-2-hydroxy-ethylaminooxalyl]-propylcarbamoyl}-3-methyl-butyl)-carbamic acid benzyl ester]", "values": [
      {"measurement": "Ki", "result": 0.12, "unit": "µM"}
    ]},
    {"smiles": "CCC(NC(=O)C(CC(C)C)NC(=O)OCc1ccccc1)C(=O)C(=O)NCC(O)c1ccc(N(C)C)cc1", "note": "(stereo unspecified) [(1-{1-[2-(4-Dimethylamino-phenyl)-2-hydroxy-ethylaminooxalyl]-propylcarbamoyl}-3-methyl-butyl)-carbamic acid benzyl ester]", "values": [
      {"measurement": "Ki", "result": 0.41, "unit": "µM"}
    ]},
    {"smiles": "CCC(NC(=O)C(CC(C)C)NC(=O)OCc1ccccc1)C(=O)C(=O)NCCc1ccc(O)cc1", "note": "(stereo unspecified) [(1-{1-[2-(4-Hydroxy-phenyl)-ethylaminooxalyl]-propylcarbamoyl}-3-methyl-butyl)-carbamic acid benzyl ester]", "values": [
      {"measurement": "Ki", "result": 0.06, "unit": "µM"}
    ]},
    {"smiles": "CCC(NC(=O)C(CC(C)C)NC(=O)OCc1ccccc1)C(=O)C(=O)NCCc1ccc(OC)cc1", "note": "(stereo unspecified) [(1-{1-[2-(4-Methoxy-phenyl)-ethylaminooxalyl]-propylcarbamoyl}-3-methyl-butyl)-carbamic acid benzyl ester]", "values": [
      {"measurement": "Ki", "result": 0.046, "unit": "µM"}
    ]},
    {"smiles": "CCC(NC(=O)C(CC(C)C)NC(=O)OCc1ccccc1)C(=O)C(=O)NCC(O)c1cccc(Oc2ccccc2)c1", "note": "(stereo unspecified) [(1-{1-[2-Hydroxy-2-(3-phenoxy-phenyl)-ethylaminooxalyl]-propylcarbamoyl}-3-methyl-butyl)-carbamic acid benzyl ester]", "values": [
      {"measurement": "Ki", "result": 0.59, "unit": "µM"}
    ]},
    {"smiles": "CCC(NC(=O)C(CC(C)C)NC(=O)OCc1ccccc1)C(=O)C(=O)NCC(O)c1cccc(C(F)(F)F)c1", "note": "(stereo unspecified) [(1-{1-[2-Hydroxy-2-(3-trifluoromethyl-phenyl)-ethylaminooxalyl]-propylcarbamoyl}-3-methyl-butyl)-carbamic acid benzyl ester]", "values": [
      {"measurement": "Ki", "result": 0.18, "unit": "µM"}
    ]},
    {"smiles": "CCC(NC(=O)C(CC(C)C)NC(=O)OCc1ccccc1)C(=O)C(=O)NCC(O)c1ccc(Oc2ccccc2)cc1", "note": "(stereo unspecified) [(1-{1-[2-Hydroxy-2-(4-phenoxy-phenyl)-ethylaminooxalyl]-propylcarbamoyl}-3-methyl-butyl)-carbamic acid benzyl ester]", "values": [
      {"measurement": "Ki", "result": 0.29, "unit": "µM"}
    ]},
    {"smiles": "CCC(NC(=O)C(CC(C)C)NC(=O)OCc1ccccc1)C(=O)C(=O)NCCc1cccn1C", "note": "(stereo unspecified) [(3-Methyl-1-{1-[2-(1-methyl-1H-pyrrol-2-yl)-ethylaminooxalyl]-propylcarbamoyl}-butyl)-carbamic acid benzyl ester]", "values": [
      {"measurement": "Ki", "result": 0.076, "unit": "µM"}
    ]},
    {"smiles": "CCNC(=O)C(=O)C(CC)NC(=O)C(CC(C)C)NC(=O)c1ccco1", "note": "(stereo unspecified) [Furan-2-carboxylic acid [1-(1-ethylaminooxalyl-propylcarbamoyl)-3-methyl-butyl]-amide]", "values": [
      {"measurement": "Ki", "result": 0.58, "unit": "µM"}
    ]},
    {"smiles": "CCNC(=O)C(=O)C(CC)NC(=O)C(CC(C)C)NC(=O)c1nccc2ccccc12", "note": "(stereo unspecified) [Isoquinoline-1-carboxylic acid [1-(1-ethylaminooxalyl-propylcarbamoyl)-3-methyl-butyl]-amide]", "values": [
      {"measurement": "Ki", "result": 0.11, "unit": "µM"}
    ]},
    {"smiles": "CCNC(=O)C(=O)C(CC)NC(=O)C(CC(C)C)NC(=O)N1CCOCC1", "note": "(stereo unspecified) [Morpholine-4-carboxylic acid [1-(1-ethylaminooxalyl-propylcarbamoyl)-3-methyl-butyl]-amide]", "values": [
      {"measurement": "Ki", "result": 9.9, "unit": "µM"}
    ]},
    {"smiles": "CCNC(=O)C(=O)C(CC)NC(=O)C(CC(C)C)NC(=O)c1cccnc1", "note": "(stereo unspecified) [N-[1-(1-Ethylaminooxalyl-propylcarbamoyl)-3-methyl-butyl]-nicotinamide]", "values": [
      {"measurement": "Ki", "result": 0.83, "unit": "µM"}
    ]},
    {"smiles": "CCNC(=O)C(=O)C(CC)NC(=O)C(CC(C)C)NC(=O)c1cnccn1", "note": "(stereo unspecified) [Pyrazine-2-carboxylic acid [1-(1-ethylaminooxalyl-propylcarbamoyl)-3-methyl-butyl]-amide]", "values": [
      {"measurement": "Ki", "result": 0.48, "unit": "µM"}
    ]}
  ]
}
